This is a sample that favours compounds with a hit; in the whole collection about 2.8% have one here.
HTRA1 inhibitor – inhibitors of human serine peptidase HTRA1 | Q92743 | recombinant HTRA1, FP-rhodamine activity-based probe, fluorescence polarization | inhibition, % at 5.96 µM | 0.5% of 340,000 active | AID 504803; in the data active = inhibition above about 36%;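 also: 0% = enzyme with DMSO and 100% = wells lacking enzyme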
PAFAH1B3 inh – inhibitors of human PAFAH1B3. recombinant PAFAH1B3, FP-rhodamine probe, fluorescence polarization. inhibition, % at 3.39 µM. 0.28% of 340,000 active. AID 492972;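 active = inhibition above the screen-wide average of all tested compounds plus 3 SD, cut at about 25% in these data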;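 also: 0% = enzyme with DMSO only and 100% = wells lacking PAFAH1B3 protein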
PAFAH1B2 inh – inhibitors of human PAFAH1B2 | P68402 | recombinant PAFAH1B2, FP-rhodamine activity probe, fluorescence polarization | inhibition, % at 3.39 µM | 1.2% of 340,000 active;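 active = inhibition above the mean of all tested compounds plus 3 SD, cut at about 24% in these data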;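 also: 0% = enzyme with DMSO and 100% = wells lacking PAFAH1B2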
Target sequence (P68402 whole entry, looked up): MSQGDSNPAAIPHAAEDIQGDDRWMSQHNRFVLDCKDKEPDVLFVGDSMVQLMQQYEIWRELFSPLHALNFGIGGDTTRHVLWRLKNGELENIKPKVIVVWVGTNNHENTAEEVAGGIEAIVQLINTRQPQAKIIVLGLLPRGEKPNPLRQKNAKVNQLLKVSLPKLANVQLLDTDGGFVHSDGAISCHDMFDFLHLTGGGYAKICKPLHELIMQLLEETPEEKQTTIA
ABHD4 inh – ABHD4 (mouse) inhibition, primary FP screen; Q8VD66; purified mABHD4, FP-Rh probe fluorescence polarization; inhibition, % at 8.92 µM; 0.54% of 370,000 active; AID 720543;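 active = inhibition exceeding the mean over every tested compound plus 3 SD, cut at about 30% in these data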;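 also: 0% = plate median of compound wells and 100% = S159A mutant with DMSO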
Target sequence (Q8VD66 whole entry, looked up): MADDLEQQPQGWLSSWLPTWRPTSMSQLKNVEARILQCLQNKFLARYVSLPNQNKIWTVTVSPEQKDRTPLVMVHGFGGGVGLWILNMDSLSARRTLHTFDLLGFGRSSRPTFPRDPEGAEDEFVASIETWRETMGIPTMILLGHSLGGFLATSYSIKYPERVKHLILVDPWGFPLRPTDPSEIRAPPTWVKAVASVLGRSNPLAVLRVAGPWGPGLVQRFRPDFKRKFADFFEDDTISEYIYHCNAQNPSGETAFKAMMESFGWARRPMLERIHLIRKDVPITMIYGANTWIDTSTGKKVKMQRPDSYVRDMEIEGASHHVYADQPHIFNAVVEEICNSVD
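Assay system: wild-type mouse ABHD4 protein; compound: single nominal dose of 8.92 µM, 0.89% DMSO final; schedule: 45 min + 60 min at 25 °C; measured by: FP readout, ex 525 nm / em 598 nm; evaluation: % inhibition of FP-Rh probe binding versus controls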
PAFAH2 FP inh – PAFAH2 (human) inhibition | recombinant PAFAH2, FP-rhodamine activity probe, fluorescence polarization | 0.99% of 340,000 active | inhibition, % at 3.39 µM | Q99487;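 active = inhibition above the mean over all tested compounds plus 3 SD, cut at about 30% in these data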;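 also: inhibitors block probe labeling of enzyme so polarization drops; 0% = enzyme with DMSO and 100% = wells lacking PAFAH2 protein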
pPAFAH FP inh – pPAFAH (human) enzyme inhibition. Q13093. recombinant pPAFAH, FP-rhodamine probe fluorescence polarization. 1.5% of 330,000 active. inhibition, % at 3.39 µM;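 active = inhibition above the mean inhibition across the screen plus 3 SD, cut at about 25% in these data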;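 also: inhibitors block binding of the rhodamine activity-based probe so polarization drops; 0% = enzyme with DMSO and 100% = wells lacking pPAFAH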
pPAFAH FP conf – pPAFAH (human) inhibition, confirmed; shares compounds with pPAFAH FP inh; recombinant pPAFAH, FP-Rh probe fluorescence polarization; inhibition, % at 3.39 µM; 72% of 2,300 active;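 active = mean inhibition of the triplicate above the hit cutoff set for the earlier primary screen, cut at about 25% in these data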;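 also: 0% = enzyme with DMSO and 100% = wells lacking pPAFAH enzyme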
Numbers without * were called inactive; . = no result given.

SMILES	HTRA1 inhibitor	PAFAH1B3 inh	PAFAH1B2 inh	ABHD4 inh	PAFAH2 FP inh	pPAFAH FP inh	pPAFAH FP conf
CCOC(=O)c1cc(C)n(Cc2ccccc2)c1C	-5.6	5.5	4.0	-0.2	-7.8	7.5	.
COC(=O)C12CCCN1C1C(=O)N(Cc3ccc(C(N)=O)cc3)CC1C2 (stereo not drawn)	.	.	.	4.4	.	.	.
CN(c1ccc(OCC(=O)NC2CCC(O)CC2)cc1)S(=O)(=O)c1ccc(Cl)cc1 (stereo not drawn)	9.3	10.2	4.6	-1.7	-4.1	36.9*	-1.8
O=C1CC(=O)Nc2cc(S(=O)(=O)NCc3cccs3)ccc2N1	0.8	0.2	0.9	1.4	0.7	65.2*	1.7
Cc1ccc(NC(=O)COC(=O)c2cccc(S(=O)(=O)N3CCCCCC3)c2)cc1	-29.7	.	.	-19.5	.	.	.
Cn1c2cc(S(C)=O)sc2c2cnn(Cc3cccc(N)c3)c(=O)c21 (stereo not drawn)	.	.	.	-1.7	.	.	.
O=C(CCO)c1ccc(O)cc1	11.2	11.3	7.2	7.6	14.4	36.9*	17.2
O=C(CN1C(=O)/C(=C/c2ccco2)SC1=S)Nc1ccc(C(=O)O)c(O)c1	-17.1	7.2	-0.6	-22.3	9.1	41.0*	14.2
CCOC(=O)/C(N=Nc1sc(C(=O)OCC)c(C)c1C(=O)OCC)=C(\C)O	.	.	.	.	.	2.0	.
CCN(CC)S(=O)(=O)c1ccc(N2CCOCC2)c(NC(=O)c2cccc3ccccc23)c1	-22.6	-2.6	-0.5	7.3	7.2	9.2	.
O=C(O)c1cc(Cl)ccc1-c1ccc(/C=C/c2cc(C(F)(F)F)[nH]c(=O)n2)o1	2.2	-4.0	0.8	-8.3	8.3	42.8*	8.5
O=c1oc2c(O)c(O)cc3c(=O)oc4c(O)c(O)cc1c4c23	22.9	67.6*	88.2*	.	85.2*	93.1*	91.8*
Nn1c(SCC(=O)N2CCOCC2)nnc1-c1n[nH]c2c1CCC2	.	.	.	5.6	.	.	.
COc1cc(/C=C2/SC(=S)N(Cc3ccccc3)C2=O)ccc1OCC(=O)O	-58.8	-3.7	2.3	-13.8	5.3	48.9*	28.0*
O=C(NN=C1CCCCCC1)c1cc2ccccc2cc1O	10.5	9.2	5.9	22.4	5.3	57.7*	11.2
C=CCN1C(=O)[C@@H](CC(=O)N2CCC(c3ccccc3)CC2)[C@]2(C(=O)OC)CCCCC=C12	.	.	.	0.1	.	.	.
Cc1ccc2c(CC(=O)NCC3COc4ccccc4O3)coc2c1 (stereo not drawn)	-17.2	2.6	10.4	-3.7	2.3	36.7*	6.5
C=CCn1c(Cc2cccs2)nnc1SCC(=O)Nc1ccc(OCc2ccccc2)cc1	.	.	.	-8.5	.	.	.
CS(=O)(=O)c1ccc(C(=O)OCC(=O)NCc2cccs2)cc1[N+](=O)[O-]	-7.4	7.6	-2.9	4.5	37.7*	35.5*	7.3
CC(=O)Oc1ccc2c(c1)Oc1cc(OC(C)=O)ccc1C21OC(=O)c2ccccc21	123.9*	129.0*	110.3*	.	123.8*	99.3*	89.6*
CN1C(C(=O)NCc2ccco2)=CC(c2ccc(F)cc2)=NS1(=O)=O	-8.5	-7.2	-6.8	-8.9	2.9	66.8*	9.8
CCCN1CCS(=O)(=O)N(Cc2cn(CC(=O)OCC)nn2)C(C(=O)OC)C1 (stereo not drawn)	.	.	.	1.1	.	.	.
Clc1ccc(OCCOc2ccc(Br)nc2Br)c(Cl)c1	.	.	.	-3.5	.	.	.
CCCCCCCCCCCCN1[C@@H](CC(=O)O)c2cc(F)ccc2S1(=O)=O	-81.2	-3.0	31.0*	-8.6	-1.6	47.6*	34.4*
N#Cc1cc2c(=O)n3ccccc3nc2n(Cc2ccco2)c1=NC(=O)c1ccco1	-0.9	10.1	5.4	3.7	-6.2	36.5*	8.9
SMILES	HTRA1 inhibitor	PAFAH1B3 inh	PAFAH1B2 inh	ABHD4 inh	PAFAH2 FP inh	pPAFAH FP inh	pPAFAH FP conf
O=C(OCc1cn(Cc2ccccc2Cl)nn1)N1CCOCC1	.	.	.	5.1	.	.	.
N#Cc1c(-c2ccccc2Cl)cc(-c2ccccc2)nc1Br	-44.4	-4.8	0.8	-6.4	3.4	35.2*	16.3
O=C(c1ccc(Cl)c(S(=O)(=O)N2CCc3ccccc32)c1)N1CCN(c2ccccc2O)CC1	-24.3	-0.7	5.2	2.9	5.2	37.3*	19.6
Cc1ccc(N2CCN(C(=O)N3CCOCC3)CC2)cc1C	-4.1	-3.4	2.9	6.6	-4.3	1.0	.
CN1CCN(C(=O)c2cc3sc4ccccc4c3s2)CC1	.	.	.	-9.7	.	52.0*	7.1
O=C(NCc1ccc(C(=O)N2CCCN(Cc3ccccc3)CC2)cc1)c1cccc(Br)c1	.	.	.	1.8	.	.	.
CC(C)C[C@H](NC1(C(=O)NC2CCCCC2)CCC1)C(=O)NCC(c1ccccc1)c1ccccc1	.	.	.	7.1	.	.	.
COc1ccc(S(=O)(=O)Nc2ccc(F)cc2)cc1N(C)S(=O)(=O)c1ccc(Cl)cc1	-46.0	3.3	-1.9	-5.7	6.2	38.5*	35.4*
O=C(COC(=O)CCNS(=O)(=O)c1ccc(Cl)cc1)NCc1ccccc1	4.1	.	.	1.1	.	.	.
Cc1cc(NCc2ccccn2)n2nc(C)c(-c3ccc(Cl)cc3)c2n1	16.4	9.2	5.2	22.6	-0.4	10.2	.
Cc1ccccc1NS(=O)(=O)c1ccc(-c2ccc(=O)[nH]n2)o1	-3.5	8.2	2.5	-0.6	-4.5	16.9	.
CCNCC(=O)N1c2ccccc2CCc2ccc(NC(C)=O)cc21	0.1	4.1	0.1	-3.3	2.3	5.2	.
CCNc1ccc(Br)cc(C(=O)/C=C/c2c(Cl)cccc2Cl)c1=O	57.7*	6.2	1.1	.	36.1*	43.8*	28.5*
O=C(NCCc1c[nH]c2ccccc12)OCc1cn(-c2ccccc2Cl)nn1	.	.	.	-3.3	.	.	.
O=C(O)CN1C(=O)/C(=C\c2cc(Br)ccc2OCc2ccccc2F)SC1=S	-80.3	4.7	4.2	-12.4	31.1*	52.3*	67.3*
O=c1cc(N2CCN(c3cccc(C(F)(F)F)c3)CC2)[nH]c(=O)n1C1CCCCC1	.	.	.	-1.4	.	.	.
S=c1[nH]nc(C2COc3ccccc3O2)o1 (stereo not drawn)	-0.4	-6.0	3.0	4.3	-3.9	44.3*	4.5
COCCCNC(=O)C[C@H]1C[C@@]2(C(=O)OC)C(=C[C@H](C3CCCC3)O[C@@H]2C)N(Cc2cccc3ccccc23)C1=O	.	.	.	-8.7	.	.	.
CC(=O)c1cccc(-c2ccc3c(=O)[nH]c(Nc4ccccc4)cc3c2)c1	13.6	52.5*	12.9	7.1	23.2	48.5*	27.7*
CN(CCO)c1nc(N)c2c(N)nc3c(c2c1C#N)CC(=O)N3C1CCCC1	.	.	.	.	.	14.5	.

Screens: PubChem BioAssay, The Scripps Research Institute Molecular Screening Center
